Measured values pooled from the literature.
NTSR1: Neurotensin receptor type 1 (NTSR1, Homo sapiens, UniProt P30989)
COQ8A: Atypical kinase COQ8A, mitochondrial (COQ8A, Homo sapiens, UniProt Q8NI60)
PIK3CD: Phosphatidylinositol 4,5-bisphosphate 3-kinase catalytic subunit delta isoform (PIK3CD, Homo sapiens, UniProt O00329)

COc1ccccc1C1CCN(c2nc(C3(F)CC3)nc3ccc(N(C)CCN4CCOCC4)cc23)CC1
EC50 (NTSR1; β-arrestin recruitment, agonist): 7.46 µM

Cc1noc(C)c1Cc1ccc(C(=O)N2CCc3c(nc4cc(-c5ccccc5)[nH]n4c3=O)C2)o1
IC50 (COQ8A; ligand displacement, TR-FRET): 0.49 µM

CC(C)(C)OC(=O)N1CCN(Cc2ccn(Cc3ccc(Cl)cc3)c(=O)c2O)CC1
IC50 (Lysine-specific demethylase 6A (Homo sapiens, UniProt O15550); enzyme activity, inhibitor, AlphaScreen): 5.43 µM

COc1cc2ncnc(Nc3ccc4c(c3)/C(=C/c3ccccc3)C(=O)N4)c2cc1OC
IC50 (PIK3CD; enzyme activity, inhibitor, ADP detection): 0.7 µM

CC1(C)CCC(CN2CCN(c3ccc(C(=O)NS(=O)(=O)c4ccc(NCC5CCOCC5)c([N+](=O)[O-])c4)c(Oc4cnc5[nH]ccc5c4)c3)CC2)=C(c2ccc(Cl)cc2)C1
IC50 (COQ8A; ligand displacement, TR-FRET): 6.11 µM

Cc1nc(Nc2ccc3c(c2)/C(=C/c2ccccc2Cl)C(=O)N3)c2ccccc2n1
IC50 (PIK3CD; enzyme activity, inhibitor, ADP detection): 0.578 µM

C[C@]12CCC(=O)C=C1CC[C@@H]1[C@@H]2[C@@H](O)C[C@]2(CO)[C@@H](C(=O)CO)CC[C@@H]12
EC50 (Mineralocorticoid receptor (NR3C2, Homo sapiens, UniProt P08235); reporter gene, agonist, luciferase): 0.056 µM

COc1cc2ncnc(Nc3ccc4c(c3)/C(=C/c3ccccc3)C(=O)N4C)c2cc1OC
IC50 (PIK3CD; enzyme activity, inhibitor, ADP detection): 0.277 µM

CCCn1nc(C)c(-c2cc(C(=O)N3CCc4nc5cc(-c6ccccc6)[nH]n5c(=O)c4C3)[nH]n2)c1C
IC50 (COQ8A; ligand displacement, TR-FRET): 1.72 µM

COc1cc(/C=C/C(=O)CC(=O)/C=C/c2ccc(O)c(OC)c2)ccc1O
Kd (Sarcoplasmic/endoplasmic reticulum calcium ATPase 1 (ATP2A1, Oryctolagus cuniculus, UniProt P04191); binding, fluorescence; pH 7.2): 6.8 µM

Cc1nc(N(C)c2ccc3c(c2)/C(=C/c2ccccc2Cl)C(=O)N3C)c2ccccc2n1
IC50 (PIK3CD; enzyme activity, inhibitor, ADP detection): > 1 µM

O=C(Nc1nc2n(n1)C(c1ccc(F)cc1)C=C(c1ccccc1)N2)c1cccc([N+](=O)[O-])c1 (stereo not shown)
IC50 (COQ8A; ligand displacement, TR-FRET): 3.85 µM

NC(=O)c1ncc(N2CCCCC2)nc1Nc1ccc(C2CCN(C[C@H]3CCN(c4ccc5c(c4)C(=O)N(C4CCC(=O)NC4=O)C5=O)C3)CC2)cc1 (stereo partly shown)
Kd (Tyrosine-protein kinase BTK (BTK, Homo sapiens, UniProt Q06187, L528W); binding, SPR): 0.088 µM

Cc1nc(Nc2ccc3c(c2)/C(=C/c2ccccc2)C(=O)N3Cc2ccccc2)c2ccccc2n1
IC50 (PIK3CD; enzyme activity, inhibitor, ADP detection): 0.225 µM

Nc1ncnc2c1ncn2[C@@H]1O[C@H](COP(=O)(O)OP(=O)(O)OP(=O)(O)O)[C@@H](O)[C@H]1O
EC50 (P2X purinoceptor 3 (P2rx3, Rattus norvegicus, UniProt P49654); ion current, agonist, patch clamp): 0.271 µM

COc1cc2ncnc(Nc3ccc4c(c3)/C(=C/c3cccc(Cl)c3)C(=O)N4C)c2cc1OC
IC50 (PIK3CD; enzyme activity, inhibitor, ADP detection): 0.628 µM

CC(C)Oc1ccc(S(=O)(=O)c2ccc(Oc3cc(OCC(N)=O)c(C(=O)C(Cl)Cl)cc3[N+](=O)[O-])cc2)cc1
IC50 ([Pyruvate dehydrogenase (acetyl-transferring)] kinase isozyme 1, mitochondrial (PDK1, Homo sapiens, UniProt Q15118); enzyme activity, inhibitor, ATP luminescence): 0.14 µM

COc1ccc2c(c1)CCc1c-2n[nH]c1C(=O)N1CCc2nc3cc(-c4ccccc4)[nH]n3c(=O)c2C1
IC50 (COQ8A; ligand displacement, TR-FRET): 2.73 µM

COc1ccccc1C1CCN(c2nc(C3CC3)nc3ccc(N4CCC(N(C)C)C4)cc23)CC1 (stereo not shown)
EC50 (NTSR1; β-arrestin recruitment, agonist): ~65700 µM
